In ChEMBL document CHEMBL1123938, “Synthesis and biological studies of iodinated (127/125I) derivatives of rhodamine 123” (1987):
Where “and” joins values, the source holds several entries; their conditions need not be identical. Identical values can stand only once.

What was measured:
Cricetulus griseus = organism: Cricetulus griseus; assay: Extra cellular concentration of radiolabeled compound was determined in chinese hamster V79 lung fibroblasts; type: functional
Summary of the method: (§1)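 V79 Chinese hamster lung fibroblasts or human PC3 prostate adenocarcinoma cells, grown at 37 °C in MEM with 15% fetal calf serum. Log-phase cells were trypsinized and suspended at 2 × 10⁵/mL in calcium-free MEM, then preincubated 4 h at 37 °C on a roller. Carrier-free ¹²⁵I-labelled dihydrorhodamine derivative was added and incubated 2 h at 37 °C. Cell radioactivity was measured by microfuge; intracellular concentration was derived from Coulter-measured cell volumes.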

PC-3 = assay: Extra cellular concentration of radiolabeled compound was determined in human prostate PC3 adenocarcinoma cells; type: functional, cell-based; summary of the method: as §1
[1] = Ratio of pCi/cell cellular uptake to uCi/mL cellular uptake; type: functional

Row | SMILES | Concentration (Cricetulus griseus) [uCi ml-1] | Concentration (PC-3) [uCi ml-1] | Ratio [1]
1 | COC(=O)c1ccccc1C1c2cc(I)c(N)cc2Oc2cc(N)c(I)cc21 | 0.97 | 0.883 | 
2 | COC(=O)c1ccccc1C1c2ccc(N)cc2Oc2c1ccc(N)c2I (stereo unspecified) | 1.27 | 1.2 | 
3 | COC(=O)c1ccccc1C1c2cc(I)c(N)cc2Oc2c1cc(I)c(N)c2I (stereo unspecified) | 1.3 | 1.15 | 0.152 and 0.348
4 | COC(=O)c1ccccc1C1c2cc(I)c(N)cc2Oc2c1ccc(N)c2I (stereo unspecified) | 1.64 | 1.35 | 
5 | COC(=O)c1ccccc1C1c2ccc(N)cc2Oc2cc(N)c(I)cc21 (stereo unspecified) | 0.956 | 0.937 | 
